Test results taken from PMC3873380 (Molecular pharmaceutics, 2013).

Tested on: SK-OV-3 cells
Assay: Confocal microscopy on live cells
Type: cell-based, human
Conditions: F′-PEpYLGLD 5 μM alone, opti-MEM, 2 h, 37 °C
Outline: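 SK-OV-3 seeded at 1 × 10^5 cells/well on coverslips overnight in EMEM, then rinsed with opti-MEM. Exposed to treatments in opti-MEM for 2 h at 37 °C, washed three times with PBS and mounted. Imaged by laser scanning confocal, 20× objective, sequential frame mode. Channels: FITC (ex 488, em 500–550 nm), DAPI (ex 405, em 425–475 nm), DIC.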

Substance: F′-PEpYLGLD
- intracellular fluorescence of F′-PEpYLGLD alone (confocal): No green fluorescence was observed
